Assay results from ChEMBL document CHEMBL4513216, “Probing the Open Global Health Chemical Diversity Library for Multistage-Active Starting Points for Next-Generation Antimalarials” (ACS Infect Dis, 2020).

Assay: Toxicity liver stage against HepG2, at 10uM
Assay type: cell-based
Parameters: test concentration 10 uM, cell line HepG2-A16-CD81EGFP
Conditions: human, HepG2-A16-CD81EGFP cells; read-out: INHIBITION
Outline: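 Uninfected HepG2-A16-CD81EGFP cells, 3 × 10^3 per well, 1536-well, plated on prespotted compound at 10 μM final, parasite-free screening media added to match infected plates; puromycin 10 μM positive, DMSO 0.5% negative; run in parallel with 48 h PbLuc assay at 37 °C, 5% CO2; viability by CellTiter-Glo luminescence, normalized to controls.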

SMILES | cytotoxicity at 10 µM [%]
CCN(CC)C(=O)CSc1sc2c(O)cc(=O)[nH]c2c1C(N)=O | 0.488
CCc1cnc2c(c1Nc1ccc3c(c1)OCO3)c(=O)n(C)c(=O)n2C | 9.06
O=S(=O)(NCC1(O)CCOc2ccccc21)c1ccc(Cl)s1 (stereo unspecified) | 6.87
COc1cc(C(=O)NCCCc2ccccc2)on1 | -2.1
Cc1cc(C)c(S(=O)(=O)Nc2c(C)nc(N(C)C)nc2C)cc1C | 6.63
COCCN1C[C@H]2CCN(C(C)=O)CC[C@H]2S1(=O)=O | 15.4
CCN1C[C@H]2CCN(C(=O)C3CCCO3)CC[C@H]2S1(=O)=O (stereo partly specified) | 18
O=C1[C@@H]2CCN(C3CCC3)C[C@@H]2OCCN1Cc1ccncc1 | -135
O=C(c1cnccn1)N1CCc2onc(CN3CCCC3)c2C1 | 8.7
CS(=O)(=O)N1Cc2nccn2CC(CN2CCCC2)C1 (stereo unspecified) | -111
Cn1cc(CN2CCC3(CCCN(C(=O)c4cnccn4)C3)C2)cn1 (stereo unspecified) | -131
CCOc1ccccc1C(=O)Oc1cc(=O)n2cccc(C)c2n1 | 22.1
COc1cccc(C(c2c(C)n[nH]c2O)c2c(C)n[nH]c2O)c1OC | 12.4
Cc1ccccc1-n1c(O)cc(C)c(C#N)c1=O | -1.54
COc1ccccc1C(=O)Nc1c(F)c(C(=O)NC2CCCC2)nn1C | -10.8
CCS(=O)(=O)NCCCn1ncc2c(C)cccc21 | 6.8
O=C1CN([C@@H]2CC[C@@H](NS(=O)(=O)c3ccccc3)[C@H]2O)CCN1 | 7.41
O=C(NC1CC1)[C@H]1CN(Cc2ccccc2)C[C@@H]1C(=O)c1ccccc1 | 0.401
CCNC(=O)C1(Cc2cc(-c3ccccc3)no2)CCCN(C(C)C)C1 (stereo unspecified) | 1.62
O=C(c1ccc2[nH]nnc2c1)N1C[C@H](O)[C@]2(CCCO2)C1 | 3.42
Cc1oc2c(c1C(=O)N1C[C@H](O)[C@]3(CCCO3)C1)CCCC2 | -0.4
CC(C)(C)OC(=O)N[C@@H]1C[C@@H](O)CN(C(=O)c2cccc(F)c2)C[C@H]1O | 0.187
Cc1cncnc1C1CCN(CC2CC2)CC1 | -1.06

SMILES | cytotoxicity at 10 µM [%]
NC(=O)c1cn[nH]c1C1CCCN1C(=O)c1cnccn1 (stereo unspecified) | -6.17
Cc1ccn(CCNC(=O)C2CCN(S(=O)(=O)c3ccc(F)cc3)C2)n1 (stereo unspecified) | -24.5
CC(=O)N1CCc2nnc(C3CCCCN3CC3CC3)n2CC1 (stereo unspecified) | -15.4
Cc1ccc(C2CCCN(C(=O)c3cnn(C)c3)C2)nc1 (stereo unspecified) | -25.8
Cc1cc(C)c2cc(CNCCCN3CCOCC3)c(=O)[nH]c2c1 | -23.8
COc1cccc(CN2CCC3(CC(Nc4ccncn4)C3)C2)c1F (stereo unspecified) | 1.69
Cc1cc(C)nc(Nc2cccc(C3CCCN(CCO)C3)n2)n1 (stereo unspecified) | -12.9
Cn1cccc1C(=O)N1CCCCC1c1[nH]ncc1S(C)(=O)=O (stereo unspecified) | -4.66
Cc1cccc(C(=O)N2CCCCC2c2[nH]ncc2S(C)(=O)=O)c1 (stereo unspecified) | -7.44
COc1nccc(C(F)(F)F)c1C(=O)O | 16
Cc1cc(N(C)C)nc(N2CCCC2c2cc(C)on2)n1 (stereo unspecified) | -2.38
O=C(O)c1ccn(-c2ccccc2NC(=O)c2ccccc2Cl)n1 | -161
Cc1nc(CN2CCN(CC(O)CN3CCOCC3)CC2)oc1C (stereo unspecified) | 5.92
O=C1NCCCCC1NC(=O)C1(c2ccccc2)CCOCC1 (stereo unspecified) | -14.2
O=C1CCCCN1CCCNCc1cnc(C2CCC2)s1 | 0.00973
O=C(NS(=O)(=O)c1cccc(C(F)(F)F)c1)c1cnsn1 | -2.98
CCN(C)c1cc(CNC(=O)CNC(=O)CC2CCCCC2)ccn1 | 2.34
Fc1ccc(C2(NCc3ccccc3)CCOCC2)cc1 | -9.91
CN(C1CCCCC1)S(=O)(=O)NC1CCCN(c2ncccn2)C1 (stereo unspecified) | 3.7
O=C(NCCNC(=O)C1CC1)c1cnc(-c2ccccc2)nc1 | 12.3
CC(C(=O)N1CCN(Cc2ccncc2)CC1)n1cncn1 (stereo unspecified) | -4.73
CCN(CC)c1ncc(CNC2CCc3nc(C)nn3C2)s1 (stereo unspecified) | 2.78
CCN(C(=O)C(C)C)C(c1cccnc1)c1ccc2c(c1)CCO2 (stereo unspecified) | 2.14

SMILES | cytotoxicity at 10 µM [%]
O=C(CCc1ccncc1)NCCOc1ncc(Cl)cc1Cl | -2.56
CC(NCc1cccc2c1OCCO2)c1cc2c(cc1Br)OCCO2 (stereo unspecified) | 3.6
O=S1(=O)CCC(n2cc(CNc3ccccc3Br)cn2)C1 (stereo unspecified) | -4.9
COCCOCC(=O)NC(C#N)c1cccc(Cl)c1Cl (stereo unspecified) | 7.84
COCCCNC(=O)CN1CCSC(c2ccccc2)C1 (stereo unspecified) | 13.5
O=C(CCCc1ccccn1)NCC(O)c1ccccc1Cl (stereo unspecified) | -9.08
O=C(Cn1nnc(-c2cc3ccccc3o2)n1)N1CCOCC1 | 7.63
Cc1cccc(N(CCC(N)=O)CC(=O)Nc2cc(Cl)ccc2Cl)c1 | 11.3
Cc1ccc(C(=O)NCCCn2cncn2)c(=O)[nH]1 | -14.4
CC(C)c1nc(/C=C/c2cnn(-c3ccc(Cl)cc3)c2)ncc1C(=O)O | -6.21
CC(C)(NC(=O)c1ccc(-c2ccc(F)cc2)s1)C(N)=O | -4.05
CN(C)C(=O)C1CN(Cc2ccc(C#N)cc2F)c2ccccc2O1 (stereo unspecified) | 7.14
CN(CC(=O)NCCCOc1ccc(F)cc1)c1ccc(C#N)cn1 | -0.844
O=C(NCC1(O)CCC1)c1cccc(-n2cccn2)c1 | -2.44
COc1ccc(OC)c(CN(C)c2nc3c(cnn3C)c(=O)[nH]2)c1 | 59.5
O=C1CC(NS(=O)(=O)c2ccccc2)CN1Cc1ccccc1 (stereo unspecified) | 6.89
Cc1nc(CN2CCN(C(=O)COCc3ccccc3)CC2)no1 | -14.1
CC(NC(=O)COc1nc(C(C)(C)C)no1)c1ccco1 (stereo unspecified) | -5.41
Cn1cc(Br)c(=O)c(NS(=O)(=O)c2cc(F)ccc2Cl)c1 | -11
COC[C@@]12CCO[C@@H]1CCN(C(=O)C1CCSCC1)C2 | -104
Cc1cn2c(=O)c(-c3ccnc(N4CCC[C@@H]4CO)n3)cnc2s1 | -9.52
CN1CCC(N(Cc2ccncc2)Cc2nc3c(s2)CCCC3)CC1 | -2.56
O=C1CC[C@@H](CN(Cc2ccncc2)Cc2nc(-c3cccs3)no2)N1 | -10.7

SMILES | cytotoxicity at 10 µM [%]
COc1ccccc1Oc1ncccc1CNC(=O)CN1CCCC1=O | -4.72
Cc1ccc2ncn(C(C)Cn3cccn3)c(=O)c2c1 (stereo unspecified) | 4.4
CC1=C(CCN2CC[C@@H](N3CCC(O)CC3)[C@H](O)C2)C(C)(C)CCC1 | -4.42
CCn1ccnc1CN(C)c1cc(C2CCCNC2)nc(C)n1 (stereo unspecified) | -2.48
COc1cc(F)c(-n2cnc(CCNC(C)=O)c2)cc1F | -12.1
Cc1ncc(S(C)(=O)=O)c(N2Cc3ccccc3C2)n1 | -18.3
Cc1ccccc1CN(CCN(C)C)Cc1ncc[nH]1 | -7.11
O=C(O)C(c1ccc2c(c1)OCCO2)N1CCSCC1 (stereo unspecified) | 1.38
Cc1nc(CN)cc(N2CCC(O)(c3ccc(Cl)cc3)CC2)n1 | -8.13
CCn1nc(C)c(CN(CCOC)Cc2ccccn2)c1C | 9.77
CCc1c(C)sc2ncnc(N3CCN(C4CCOCC4)CC3)c12 | 8.48
CSc1ccccc1CC1CCCS(=O)(=O)C1 (stereo unspecified) | 2.26
CCN1CCC(Cn2ccc3ccc(C(=O)OC)cc3c2=O)C1 (stereo unspecified) | -9.09
CC[C@@H](c1ccccc1)n1c(CN)n[nH]c1=O | -4.34
Cc1ccc(F)c(OC2(C(=O)O)CCN(C(=O)c3ccccc3)CC2)c1 | 4.2
Cc1nn(C)c(C)c1-c1ccnc(N(C)Cc2noc(C(C)C)n2)n1 | 26.4
Cc1ccc(-c2ccc(Cl)nn2)cc1S(=O)(=O)N1CCOCC1 | -4.26
CCCc1c(C2CCOC(C)(C)C2)nc(N)c(C#N)c1-c1cnn(C)c1 (stereo unspecified) | -3.22
CN(CC(=O)Nc1ccncc1)C1CCCN(c2cccnn2)C1 (stereo unspecified) | -3.44
Cc1nc(C)c(C(=O)NCCn2nc3ccccn3c2=O)s1 | -2.51
CCc1nc2n(n1)CC(NCc1nc(-c3ccccn3)no1)CC2 (stereo unspecified) | -3.45
Cc1noc(C)c1S(=O)(=O)NC(=O)COc1ccc(C(C)C)cc1 | 2.1
Cc1ccc(C(=O)N2CCN(Cc3cccs3)CC2)c(=O)[nH]1 | -8.39

SMILES | cytotoxicity at 10 µM [%]
Cc1cnn(CC2CCCCN2Cc2cc(C)no2)c1 (stereo unspecified) | -9.21
COc1cccc(CCC(=O)N2CCN(CC(C)(C)O)CC2)c1 | -8.39
CC(C)(C)c1nc(CN2CCCC(Cn3cncn3)C2)no1 (stereo unspecified) | -0.0792
CCc1nc(CC(=O)N2CCN(c3cnccn3)CC2)cs1 | 1.97
CCn1c(C)nnc1CN(C)C1CCN(CCCOC)C1 (stereo unspecified) | 4.19
Cc1oc(-c2ccco2)nc1CC(=O)N1CCC(C(O)C(F)(F)F)CC1 (stereo unspecified) | -5.25
O=C1CC2(CCCNC2)C(=O)N1Cc1ccc(F)cc1 (stereo unspecified) | 1.65
Cc1nc(NC(=O)C2(C)CN(C)CCO2)sc1C (stereo unspecified) | 2.44
CN1C[C@@H](C(=O)N(C)C)[C@@]2(CCc3ccccc3C(=O)N2)C1 | 1.2
Cc1ncc2c(n1)C1(CCN(C(=O)C(C)C)CC1)OCC2 | 5.49
COc1cc2c(cc1CN1CCn3c(CO)nnc3C1)CCC2 | -4.05
CC(C)N1CCc2onc(Cn3cccc3)c2C1 | 7.55
CC(=O)N1CCN(c2cc(CCN)nc(C3CC3)n2)CC1 | -26.2
Cc1ccc(N2CC[C@@H]3O[C@@H](COCc4cccnc4)CC[C@@H]32)nn1 | 8.37
CS(=O)(=O)N[C@H]1CCO[C@]2(CCN(C(=O)c3ccccn3)C2)C1 | -73.3
Cc1ccc(N2CCCC3(CCCC(=O)N3)C2)nn1 (stereo unspecified) | -1.52
Cn1ccnc1CN1CCC2(CC(=O)N(c3ccc4c(c3)OCO4)C2)C1 (stereo unspecified) | -79.8
O=c1c2sccc2nc2n1CCN(Cc1cc(F)ccc1F)CC2 | -21.8
CO[C@@H]1CCN(Cc2ccc(C)o2)[C@H]1Cc1ccccc1 | -3.15
